Source: ChEMBL document CHEMBL1777792, “Synthesis and evaluation of indole-based new scaffolds for antimicrobial activities--identification of promising candidates” (Bioorg Med Chem Lett, 2011)

Key:
Candida albicans [1] = assay: Antifungal activity against Candida albicans in yeast extract-peptone-glucose medium at 450 ug/ml after 48 hrs by disc diffusion assay in presence of […]; format: functional
In short: (§1)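 This is a C. albicans disc diffusion on YEPD agar containing rhodamine 6G, a substrate of the Cdr1p/Cdr2p ATP-dependent efflux pumps, to test for enhanced R6G toxicity. A set number of cells was spread, and 0.5 cm discs were spotted with compound solution or reference solvent. Plates were incubated at 30 °C and the zone diameter was measured.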

Escherichia coli [2] = assay: Antibacterial activity against Escherichia coli harboring ampicillin-resistance gene encoding plasmid at 450 ug/ml after 24 hrs by disc diffusion assay; format: functional; conditions: read-out: DIZ
In short: (§2)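 Disc diffusion used an E. coli strain carrying a plasmid that encodes an ampicillin-resistance gene. Inhibition zone diameters were recorded and compared against the corresponding solvent controls.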

Candida albicans [3] = assay: Antifungal activity against Candida albicans in yeast extract-peptone-glucose medium at 450 ug/ml after 48 hrs by disc diffusion assay; format: functional; conditions: read-out: DIZ
In short: (§3)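 C. albicans cells at a set number were spread on YEPD agar, either plain or containing the cell-wall disruptant named in the line (SDS, Congo red or calcofluor white). Compound solution, or the reference solvent as control, was spotted onto 0.5 cm discs placed on the lawn. Plates were incubated at 30 °C and the inhibition zone diameter was measured.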

Candida albicans [4] = assay: Antifungal activity against Candida albicans in yeast extract-peptone-glucose medium at 450 ug/ml after 48 hrs by disc diffusion assay in presence of 0.01% of sodium dodecylsulphate; format: functional; conditions: read-out: DIZ; in short: as §3
Candida albicans [5] = assay: Antifungal activity against Candida albicans in yeast extract-peptone-glucose medium at 450 ug/ml after 48 hrs by disc diffusion assay in presence of 100 ug/ml of calcofluor white; format: functional; in short: as §3
Candida albicans [6] = assay: Antifungal activity against Candida albicans in yeast extract-peptone-glucose medium at 450 ug/ml after 48 hrs by disc diffusion assay in presence of 150 ug/ml of congo red; format: functional; in short: as §3
Candida albicans [7] = assay: Antifungal activity against Candida albicans in yeast extract-peptone-glucose medium at 375 ug/ml after 48 hrs by disc diffusion assay in presence of 0.01% of sodium dodecylsulphate; format: functional; conditions: read-out: DIZ; in short: as §3
Candida albicans [8] = assay: Antifungal activity against Candida albicans in yeast extract-peptone-glucose medium at 375 ug/ml after 48 hrs by disc diffusion assay in presence of 100 ug/ml of calcofluor white; format: functional; in short: as §3
Candida albicans [9] = assay: Antifungal activity against Candida albicans in synthetic dextrose minimal medium after 48 hrs by ELISA based serial dilution method
Candida albicans [10] = assay: Antifungal activity against Candida albicans in yeast extract-peptone-glucose medium at 375 ug/ml after 48 hrs by disc diffusion assay in presence of rhodamine 6G
Escherichia coli [11] = assay: Antibacterial activity against Escherichia coli harboring ampicillin-resistance gene encoding plasmid at 375 ug/ml after 24 hrs by disc diffusion assay; format: functional; conditions: read-out: DIZ; in short: as §2
Candida albicans [12] = assay: Antifungal activity against Candida albicans in yeast extract-peptone-glucose medium at 375 ug/ml after 48 hrs by disc diffusion assay in presence of 150 ug/ml of congo red; format: functional; in short: as §3
Candida albicans [13] = assay: Antifungal activity against Candida albicans in yeast extract-peptone-glucose medium at 375 ug/ml after 48 hrs by disc diffusion assay; format: functional; conditions: read-out: DIZ; in short: as §3
Candida albicans [14] = assay: Antifungal activity against Candida albicans in yeast extract-peptone-glucose medium at 238 ug/ml after 48 hrs by disc diffusion assay in presence of 0.01% of sodium dodecylsulphate; format: functional; conditions: read-out: DIZ; in short: as §3
Candida albicans [15] = assay: Antifungal activity against Candida albicans in yeast extract-peptone-glucose medium at 238 ug/ml after 48 hrs by disc diffusion assay in presence of […]; format: functional; in short: as §1
Candida albicans [16] = assay: Antifungal activity against Candida albicans in yeast extract-peptone-glucose medium at 238 ug/ml after 48 hrs by disc diffusion assay; format: functional; conditions: read-out: DIZ; in short: as §3
Escherichia coli [17] = assay: Antibacterial activity against Escherichia coli harboring ampicillin-resistance gene encoding plasmid at 238 ug/ml after 24 hrs by disc diffusion assay; format: functional; conditions: read-out: DIZ; in short: as §2
Candida albicans [18] = assay: Antifungal activity against Candida albicans in yeast extract-peptone-glucose medium at 238 ug/ml after 48 hrs by disc diffusion assay in presence of 150 ug/ml of congo red; format: functional; in short: as §3
Candida albicans [19] = assay: Antifungal activity against Candida albicans in yeast extract-peptone-glucose medium at 545 ug/ml after 48 hrs by disc diffusion assay in presence of 150 ug/ml of rhodamine 6G; format: functional
In short: (§4)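 C. albicans cells were spread at a set number over YEPD agar containing the additive named in the line. Discs 0.5 cm across were placed on the lawn and spotted with test compound solution or reference solvent. Plates were incubated at 30 °C. The inhibition zone diameter was measured in mm and compared with the solvent-control disc.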

Candida albicans [20] = assay: Antifungal activity against Candida albicans in yeast extract-peptone-glucose medium at 545 ug/ml after 48 hrs by disc diffusion assay; format: functional; conditions: read-out: DIZ; in short: as §3
Escherichia coli [21] = assay: Antibacterial activity against Escherichia coli harboring ampicillin-resistance gene encoding plasmid at 545 ug/ml after 24 hrs by disc diffusion assay; format: functional; conditions: read-out: DIZ; in short: as §2
Candida albicans [22] = assay: Antifungal activity against Candida albicans in yeast extract-peptone-glucose medium at 545 ug/ml after 48 hrs by disc diffusion assay in presence of 150 ug/ml of congo red; format: functional; in short: as §4
Candida albicans [23] = assay: Antifungal activity against Candida albicans in yeast extract-peptone-glucose medium at 545 ug/ml after 48 hrs by disc diffusion assay in presence of 100 ug/ml of calcofluor white; format: functional; in short: as §4
Candida albicans [24] = assay: Antifungal activity against Candida albicans in yeast extract-peptone-glucose medium at 545 ug/ml after 48 hrs by disc diffusion assay in presence of 0.01% of sodium dodecylsulphate; format: functional; conditions: read-out: DIZ; in short: as §3

For `O=C(C(=O)N1CCCCC1)c1cn(CCCCCn2cc(C(=O)C(=O)N3CCCCC3)c3ccccc32)c2ccccc12`, the “diameter of the inhibition zone (DIZ)” value (Candida albicans [1]) was 6.5 mm, the zone of inhibition at 450 µg/mL (Escherichia coli [2]) was 8.5 mm and the zone of inhibition at 450 µg/mL (Candida albicans [3]) was 6 mm. The zone of inhibition at 450 µg/mL (Candida albicans [4]) was 6.5 mm, the “diameter of the inhibition zone (DIZ)” value (Candida albicans [5]) was 6.5 mm and the “diameter of the inhibition zone (DIZ)” value (Candida albicans [6]) was 7 mm.

With `O=C(C(=O)N1CCOCC1)c1cn(CCCCCn2cc(C(=O)C(=O)N3CCOCC3)c3ccccc32)c2ccccc12` the zone of inhibition at 375 µg/mL (Candida albicans [7]) was 7 mm, the “diameter of the inhibition zone (DIZ)” value (Candida albicans [8]) was 7.5 mm and the IC50 (Candida albicans [9]) was 340 µM. For the same molecule, the “diameter of the inhibition zone (DIZ)” value (Candida albicans [10]) was 8 mm, the zone of inhibition at 375 µg/mL (Escherichia coli [11]) was 8.5 mm and the “diameter of the inhibition zone (DIZ)” value (Candida albicans [12]) was 7 mm. For the same molecule, the zone of inhibition at 375 µg/mL (Candida albicans [13]) was 7.5 mm.

In the case of `O=C(C(=O)N1CCCCC1)c1cn(CCCCCCn2cc(C(=O)C(=O)N3CCCCC3)c3ccccc32)c2ccccc12`, the zone of inhibition at 238 µg/mL (Candida albicans [14]) is reported as 6.5 mm, the “diameter of the inhibition zone (DIZ)” value (Candida albicans [15]) is reported as 5.5 mm and the zone of inhibition at 238 µg/mL (Candida albicans [16]) is reported as 6.5 mm. For the same molecule, the zone of inhibition at 238 µg/mL (Escherichia coli [17]) was 7.5 mm and the “diameter of the inhibition zone (DIZ)” value (Candida albicans [18]) was 6 mm.

In the case of `O=C(C(=O)N1CCCC1)c1cn(CCCCCCn2cc(C(=O)C(=O)N3CCCC3)c3ccccc32)c2ccccc12`, the “diameter of the inhibition zone (DIZ)” value (Candida albicans [19]) is reported as 12.5 mm, the zone of inhibition at 545 µg/mL (Candida albicans [20]) is reported as 14.5 mm and the zone of inhibition at 545 µg/mL (Escherichia coli [21]) is reported as 11.5 mm. For the same molecule, the “diameter of the inhibition zone (DIZ)” value (Candida albicans [22]) was 10.5 mm, the “diameter of the inhibition zone (DIZ)” value (Candida albicans [23]) was 11 mm and the zone of inhibition at 545 µg/mL (Candida albicans [24]) was 15.5 mm.
